This is an account of results in ChEMBL document CHEMBL1158424, “Design, synthesis and biological investigation of certain pyrazole-3-carboxylic acid derivatives as novel carriers for nitric oxide” (Bioorg Med Chem, 2009).

The term MIC denotes the least concentration at which growth counts as inhibited. The term inhibition in vivo denotes how much of the control response was suppressed.

Molecules are shown by their SMILES. ≈ marks a conversion by molar mass, not a printed value. Calls of active or inactive are those of the source. The calls are words filed in the database; no cut-off is given here.

Series [1] has as its system Pseudomonas aeruginosa. Description: Antibacterial activity against Pseudomonas aeruginosa after 24 hrs by agar cup diffusion method. Type of series: functional. In short, it runs like this:
(§1)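 Nutrient agar seeded with culture, poured 3–4 mm; six 10 mm cups per plate, one as DMF solvent control. Compounds dissolved in DMF (stock 1 mg/mL), two-fold serial dilutions 32–512 µg/mL, 0.1 mL per cup. Incubation 24 h at 37 °C; inhibition zone diameter read in mm. MIC taken as intercept of log concentration versus zone diameter plot; ciprofloxacin reference.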

Series [2] concerns Escherichia coli. In words: Antibacterial activity against Escherichia coli C-600 after 24 hrs by agar cup diffusion method. Type of series: functional. In short, it runs like this:
as §1

In series [3] the test system is Bacillus subtilis. Description: Antibacterial activity against Bacillus subtilis after 24 hrs by agar cup diffusion method. The class given is functional. An outline of the steps:
as §1

For series [4], the system named is Staphylococcus aureus. In words: Antibacterial activity against Staphylococcus aureus NCTC 6571 after 24 hrs by agar cup diffusion method. Type of series: functional. In short, it runs like this: as §1
The subject of series [5] is Rattus norvegicus. Description: Antiinflammatory activity in albino rat assessed as inhibition of carrageenan-induced paw edema at 100 mg/kg, po administered 30 mins prior to carrageenan challenge measured after 1 hr. The class given is functional. In short, it runs like this: (§2)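 Male albino rats, 140–150 g, groups of 5, acclimatized 3 days, water only on the last day. Oral dosing in carboxymethylcellulose vehicle 30 min before subplantar 1% carrageenan (0.1 mL) into one hind paw; contralateral paw given saline. Paw thickness by digital plethysmometer at 0–5 h. Percent inhibition from difference between paws, treated versus vehicle control; indomethacin reference; mean ± SEM.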
In general terms: In the carrageenan paw model, swelling and tenderness develop within hours.

Series [6] deals with Rattus norvegicus. In words: Antiinflammatory activity in albino rat assessed as inhibition of carrageenan-induced paw edema at 100 mg/kg, po administered 30 mins prior to carrageenan challenge measured after 2 hrs. Type of series: functional. An outline of the steps: as §2
For series [7], the system named is Rattus norvegicus. In words: Antiinflammatory activity in albino rat assessed as inhibition of carrageenan-induced paw edema at 100 mg/kg, po administered 30 mins prior to carrageenan challenge measured after 3 hrs. Type of series: functional. An outline of the steps: as §2
Series [8] has as its system Rattus norvegicus. Description: Antiinflammatory activity in albino rat assessed as inhibition of carrageenan-induced paw edema at 100 mg/kg, po administered 30 mins prior to carrageenan challenge measured after 4 hrs. Type of series: functional. In short, it runs like this:
as §2

Series [9] has as its system Rattus norvegicus. In words: Antiinflammatory activity in albino rat assessed as inhibition of carrageenan-induced paw edema at 100 mg/kg, po administered 30 mins prior to carrageenan challenge measured after 5 hrs. Type of series: functional. In short, it runs like this: as §2
Series [10] relates to Rattus norvegicus. In words: Gastrointestinal toxicity in albino rat assessed as ulcer index at 100 mg/kg, po. Type of series: organism-based. Also on record: dose 100 mg/kg, route oral. To be noted: in vivo. An outline of the steps: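 Rats from the paw edema study killed by ether overdose; stomachs removed, opened and examined for visible lesions. Each lesion scored 0–5 by length (0 none, 1 petechiae, 2 <1 mm, 3 1–2 mm, 4 2–4 mm, 5 >4 mm erosions). Scores summed per rat; group ulcer index is the mean lesion score.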

The nature of series [11]: Nitric oxide release in phosphate buffer at pH 7.4 after 1 hr by Griess diazotization reaction method in presence of L-cysteine. Further details: concentration or dose not given beside the values. An outline of the steps:
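Incubation in pH 7.4 phosphate buffer with L-cysteine for 1 h at 37 °C. Then 1 mL of mixture treated with Griess reagent (sulfanilamide, N-naphthylethylenediamine, phosphoric acid); absorbance read at 540 nm after 25 min. Nitrite quantified against sodium nitrite standard curve; % release = found/theoretical NO × 100.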
A general note: The Griess reaction detects nitrite, a stable product of nitric oxide.

Regarding `O=C(OCCO)c1nn(-c2ccccc2)c(-c2ccccc2)c1C(=O)c1ccccc1`, the minimal inhibitory concentration (MIC) in series [1] turned out to be 1.29 µg/mL (≈ 3.13 µM); in series [2] (C-600, 24 h) it was 7.95 µg/mL (≈ 19.3 µM); in [3] it was 3.88 µg/mL (≈ 9.41 µM). Besides, in [4], the MIC entry is “inactive”. The inhibition in vivo at 100 mg/kg in series [5] came out at 19.7%; in series [6], 51.5%; in [7], 66.4%; in series [8], 68.6%; in series [9], 71.7%. Moreover, the UI in series [10] is listed as 9.
In the case of `COc1ccc2c(c1)c(CC(=O)O)c(C)n2C(=O)c1ccc(Cl)cc1` [INDOMETHACIN], the UI in [10] was determined as 69.5.
Turning to `COc1ccc(NC(=O)c2nn(-c3ccccc3)c(-c3ccccc3)c2C(=O)c2ccccc2)cc1`, the MIC turned out to be 22.9 µg/mL (≈ 48.4 µM) in [1]; 4.5 µg/mL (≈ 9.5 µM) in [2] (C-600, 24 h); 43.8 µg/mL (≈ 92.5 µM) in series [3]. Moreover, the MIC entry in series [4] was “inactive”. Moreover, the inhibition in vivo at 100 mg/kg in [5] worked out at 40%; in [6] it was 42.5%; in series [7] it was 28.3%; in [8] it was 43%; in series [9], 52.9%. Also, in [10], the UI stood at 33.3.
For `Cc1ccc(NC(=O)c2nn(-c3ccccc3)c(-c3ccccc3)c2C(=O)c2ccccc2)cc1`, the MIC amounted to 4.3 µg/mL (≈ 9.4 µM) in [1]; 16.1 µg/mL (≈ 35.3 µM) in series [2] (C-600, 24 h); 33.8 µg/mL (≈ 73.9 µM) in series [3]. Further, the MIC result in series [4] was “inactive”. Moreover, the inhibition in vivo at 100 mg/kg stood at 42.5% in series [5]; 29.1% in series [6]; 28.3% in [7]; 30.2% in series [8]; 51.2% in series [9]. In [10], the UI turned out to be 4.
For `O=C(Nc1ccc(S(=O)(=O)Nc2ncccn2)cc1)c1nn(-c2ccccc2)c(-c2ccccc2)c1C(=O)c1ccccc1`, the MIC in [1] was 44.3 µg/mL (≈ 73.8 µM); in series [3], 47 µg/mL (≈ 78.3 µM). Also, the MIC result in series [2] and in [4] was “inactive” throughout. The inhibition in vivo at 100 mg/kg came to 18.2% in series [5]; 18.2% in series [6]; 25% in series [7]; 27% in series [8]; 41.2% in series [9]. The UI in [10] was found to be 9.3.
For `C/C(=N\O)c1ccc(NC(=O)c2nn(-c3ccccc3)c(-c3ccccc3)c2C(=O)c2ccccc2)cc1`, the MIC turned out to be 27.2 µg/mL (≈ 54.4 µM) in series [1]; 1.62 µg/mL (≈ 3.24 µM) in series [2] (C-600, 24 h); 90.4 µg/mL (≈ 181 µM) in series [3]. Moreover, the Activity in series [11] is 11.6%. The MIC entry in series [4] was “inactive”. Besides, the inhibition in vivo at 100 mg/kg in [5] was found to be 16.4%; in series [6], 33.3%; in [7], 33.3%; in series [8], 51.5%; in [9], 62.3%. The UI in series [10] is 4.
For `O=C(O)c1nn(-c2ccccc2)c(-c2ccccc2)c1C(=O)c1ccccc1`, the MIC worked out at 1.92 µg/mL (≈ 5.21 µM) in series [1]; 16.1 µg/mL (≈ 43.7 µM) in series [2] (C-600, 24 h); 10.8 µg/mL (≈ 29.2 µM) in series [3]. Besides, the MIC entry in [4] is “inactive”. Besides, the inhibition in vivo at 100 mg/kg in series [5] was found to be 32.7%; in series [6], 35%; in [7], 36.5%; in [8] it was 51.5%; in series [9] it was 56.6%. The UI in series [10] worked out at 8.
As for `Cc1ccc(NC(=O)c2nn(-c3ccccc3)c(-c3ccccc3)c2/C(=N/O)c2ccccc2)cc1`, the minimal inhibitory concentration (MIC) in series [1] worked out at 7.99 µg/mL (≈ 16.9 µM); in [2] (C-600, 24 h), 28.6 µg/mL (≈ 60.6 µM); in [3] it was 2.87 µg/mL (≈ 6.07 µM). Also, in series [11], the Activity is 10.1%. The MIC entry in [4] was “inactive”. Further, the inhibition in vivo at 100 mg/kg was 12.7% in series [5]; 20% in series [6]; 36.5% in series [7]; 45.6% in series [8]; 82.6% in [9]. The UI in [10] is recorded as 3.
For `O=C(O)c1ccc(NC(=O)c2nn(-c3ccccc3)c(-c3ccccc3)c2/C(=N/O)c2ccccc2)cc1`, the MIC was determined as 13.6 µg/mL (≈ 27.1 µM) in series [1]; 2.8 µg/mL (≈ 5.57 µM) in series [2] (C-600, 24 h); 29.5 µg/mL (≈ 58.7 µM) in series [3]; 50.5 µg/mL (≈ 100 µM) in [4] (NCTC 6571, 24 h). Besides, the Activity in [11] was determined as 9.3%. Besides, the inhibition in vivo at 100 mg/kg in series [5] amounted to 45.5%; in series [6], 45%; in [7], 47.6%; in [8], 61.8%; in series [9] it was 81.2%. The UI in [10] was 8.5.
